In ChEMBL document CHEMBL1149745, “An antiplatelet aggregation principle and X-ray structural analysis of cis-khellactone diester from Peucedanum japonicum” (1992):

Key:
Type in all cases: functional, Oryctolagus cuniculus, Platelet
[1] = Antiplatelet aggregation activity in ADP-induced rabbit platelets assessed as aggregation at 100 ug/ml
Summary of the method: (§1)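 Platelets preincubated 3 min at 37° with test agent (100 µg/ml) or 0.5% DMSO as control, then challenged with an inducer: ADP 20 µM, PAF 2 ng/ml, arachidonic acid 100 µM, collagen 10 µg/ml. Percent aggregation reported as means ± S.E.M., n = 3–6, compared against the respective control.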

[2] = Antiplatelet aggregation activity in arachidonic acid-induced rabbit platelets assessed as aggregation at 100 ug/ml; summary of the method: as §1
[3] = Antiplatelet aggregation activity in collagen-induced rabbit platelets assessed as aggregation at 100 ug/ml; summary of the method: as §1
[4] = Antiplatelet aggregation activity in PAF-induced rabbit platelets assessed as aggregation at 100 ug/ml; summary of the method: as §1

Compound	Activity [1]	Activity [2]	Activity [3]	Activity [4]
CC(C)=CC(=O)O[C@H]1c2c(ccc3ccc(=O)oc23)OC(C)(C)[C@H]1OC(=O)CC(C)C (relative stereo)	64%	76.3%	75.7%	57.4%
CC(C)=CC(=O)O[C@H]1c2c(ccc3ccc(=O)oc23)OC(C)(C)[C@H]1OC(=O)C=C(C)C (relative stereo)	61.7%	43.6%	72.3%	73.2%
CC(C)CC(=O)O[C@H]1c2c(ccc3ccc(=O)oc23)OC(C)(C)[C@H]1OC(=O)CC(C)C	8.8%	49.8%	39.3%	0%
